The values below come from ChEMBL document CHEMBL1146374, “Clubbed triazoles: a novel approach to antitubercular drugs” (Eur J Med Chem, 2007).

The nature of data set [1]: Cytotoxicity against Vero-C1008 cells at 6.25 to 50 ug/ml. The settings on record: chlorocebus sabaeus. Format: cell-based. In outline: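 Vero-C-1008 cells were exposed to compounds at several concentrations across 6.25–50 µg/ml. Cytotoxicity was read out by neutral red uptake.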
For data set [2], the system named is Mycobacterium tuberculosis. Briefly: (§1) Antituberculosis activity against Mycobacterium tuberculosis H37Rv by Microplate Alamar Blue Assay. Format: functional. Put shortly:
(§2)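 MIC against M. tuberculosis H37Rv (ATCC 27294) in BACTEC 12B medium by broth microdilution (MABA). Primary actives were retested at lower concentrations. MIC is the lowest concentration giving a […] fluorescence reduction versus controls. Fluorescent compounds were run in the BACTEC 460 radiometric system. Rifampin was the reference.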
A general note: The colour change of resazurin is a common sign of viable cells or microbes.

The subject of data set [3] is Mycobacterium tuberculosis. The data set can be described thus: Growth inhibition of Mycobacterium tuberculosis H37Rv at 6.25 ug/ml by Microplate Alamar Blue Assay. Format: functional. The settings on record: read-out: GI. Put shortly: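 Primary single-concentration screen against M. tuberculosis H37Rv (ATCC 27294) in BACTEC 12B medium by MABA broth microdilution, read as % inhibition. Compounds that fluoresce were tested in the BACTEC 460 radiometric system. More than 95% inhibition was the activity cutoff.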

Data set [4] relates to Mycobacterium tuberculosis. Described as §1. The class given is functional. In outline: as §2
This is another data set of the same source.

The next data set concerns Staphylococcus aureus. The data set can be described thus: Antibacterial activity against Staphylococcus aureus at 50 to 100 uM after 24 hrs by well diffusion method. Format: functional. Put shortly: (§3)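 Agar well diffusion: nutrient agar plates with 10 mm wells cut by sterile cork borer; 24-h subcultured bacteria swabbed onto the plates from nutrient broth. Compounds were dissolved in chloroform and added to wells at […]. Gentamycin served as the standard antibiotic.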
A general note: Agar diffusion results depend on both activity and mobility in agar.

The next data set deals with Pseudomonas aeruginosa. Briefly: Antibacterial activity against Pseudomonas aeruginosa at 50 to 100 uM after 24 hrs by well diffusion method. The class given is functional. In outline:
as §3

The next data set concerns Escherichia coli. Briefly: Antibacterial activity against Escherichia coli at 50 to 100 uM after 24 hrs by well diffusion method. Format: functional. Put shortly:
as §3

The next data set has as its system Salmonella typhi. Briefly: Antibacterial activity against Salmonella typhi at 50 to 100 uM after 24 hrs by well diffusion method. Format: functional, Salmonella enterica subsp. enterica serovar Typhi. Put shortly: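 Agar well diffusion on nutrient agar plates; wells cut with a 10 mm sterile cork borer. Plates swabbed with 24-h subcultured bacteria from nutrient broth. Compounds dissolved in chloroform and added to wells at a range of concentrations. Gentamycin was the standard.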

Values after ≈ are worked out from the molar mass of the structure shown.

`O=C(O)CCNc1nc(Cc2nnc(SCC(=O)N/N=C\c3ccccc3)n2NC(=O)c2ccccc2)cs1`: the Activity result in data set [1] is “Non-toxic”. The figures for the MIC in data set [2] and in data set [4] were < 6.25 µg/mL and 3.13 µM (≈ 1.77 µg/mL), respectively. Further, the inhibition of growth at 6.25 µg/mL in data set [3] came out at 98%. In addition, the zone of inhibition in the data set on Staphylococcus aureus turned out to be 18 mm; with Pseudomonas aeruginosa, 12 mm; with Escherichia coli, 14 mm. This compound also registered an Inhibition with Salmonella typhi of 12%.

In the case of `NNC(=O)CSc1nnc(Cc2csc(NCCC(=O)O)n2)n1NC(=O)c1ccccc1`, the Activity entry in data set [1] was “Non-toxic”. Moreover, the minimum inhibitory concentration (MIC) is < 6.25 µg/mL in data set [2] and 6.25 µM (≈ 2.98 µg/mL) in data set [4]. Moreover, in data set [3], the inhibition of growth at 6.25 µg/mL was determined as 96%. Moreover, the figures for the zone of inhibition with Staphylococcus aureus, with Pseudomonas aeruginosa and in the data set on Escherichia coli were 20 mm, 18 mm and 14 mm, respectively. This compound also showed an Inhibition with Salmonella typhi of 12%.

As to `O=C(CSc1nnc(Cc2csc(NC(=O)c3ccccc3)n2)n1NC(=O)c1ccccc1)N/N=C/c1ccccc1`, the Activity entry in data set [1] is listed as “Non-toxic”. Besides, the minimal inhibitory concentration (MIC) in data set [2] was < 6.25 µg/mL; in data set [4], 0.39 µM (≈ 0.233 µg/mL). The inhibition of growth at 6.25 µg/mL in data set [3] is 98%. The zone of inhibition in the data set with Staphylococcus aureus was found to be 32 mm; in the data set with Pseudomonas aeruginosa it was 30 mm; in the data set on Escherichia coli it was 30 mm. For the same compound, the Inhibition in the data set with Salmonella typhi is 27%.

In the case of `CC(=O)Nc1nc(Cc2nnc(SCC(=O)NN)n2NC(=O)c2ccccc2)cs1`, the Activity entry in data set [1] is given as “Non-toxic”. The figures for the minimal inhibitory concentration (MIC) in data set [2] and in data set [4] were < 6.25 µg/mL and 3.13 µM (≈ 1.4 µg/mL), respectively. In addition, the inhibition of growth at 6.25 µg/mL in data set [3] was found to be 100%. Further, the results for the zone of inhibition with Staphylococcus aureus, with Pseudomonas aeruginosa and in the data set with Escherichia coli were 32 mm, 32 mm and 26 mm, respectively. In the data set on Salmonella typhi, this compound yielded an Inhibition of 24%.

As usually defined, the MIC is the least concentration at which growth counts as inhibited. Higher therefore signals a less susceptible organism. Broadly, the zone of inhibition is the size of the clear area around the sample on an inoculated plate. Lower therefore signals little suppression of growth. For orientation: Inhibition means the change of the read-out against control, counted positive when it falls.
